Consider 9 molecules from ChEMBL document CHEMBL1773068, “Drug to genome to drug: discovery of new antiplasmodial compounds” (J Med Chem, 2011).

The test system of test [1] is Plasmodium falciparum. Kind of test: Antiplasmodial activity against chloroquine-susceptible Plasmodium falciparum GHA strain infected in human erythrocytes after 72 hrs by spectrophotometry. The class given is functional, organism-based. Summed up:
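P. falciparum cultured in human A+ erythrocytes in RPMI-1640 with 10% human serum, 37 °C, low oxygen (3% O2, 4% CO2, 93% N2). Infected red cell suspension (1% parasitemia, 2% hematocrit) incubated with compounds 72 h, then frozen. Growth read by Malstat method: NBT/PES added, 2 h in dark, absorbance at 655 nm. IC50 from duplicate determinations.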

In a further test the test system is MRC5. Kind of test: Cytotoxicity against human MRC5 SV2 cells after 72 hrs. The class given is cell-based. The note with it: MRC5, 72 h. Summed up: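 MRC-5 SV2 human fetal lung fibroblasts grown in MEM with L-glutamine, NaHCO3 and 5% FCS at 37 °C, 5% CO2. 10^4 cells/well seeded onto prediluted compounds, 72 h at 37 °C. Viability by resazurin added for 24 h, fluorescence at ex 530/em 590 nm. IC50 from duplicate determinations.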

Test [2] has as its system Plasmodium falciparum. Kind of test: Inhibition of Plasmodium falciparum GHA strain PDE assessed as inhibition of cGMP hydrolysis at 20 uM after 6 hrs by time resolved fluorescence resonance energy transfer-based assay. Summed up: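 Parasite lysate (2 μL, ~400 000 parasites) incubated with cGMP (150 nM) and inhibitor at 20 μM (4% DMSO final) for 6 h at 37 °C. Buffer: 50 mM Tris-HCl pH 7.4, 6 mM MgCl2, 1 mM MnCl2, 4 mM DTT. Residual cGMP measured by competitive HTRF (d2-labelled cGMP vs anti-cGMP cryptate), 665/620 nm ratio after 1 h at room temperature. Duplicates, each read twice.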

Test [3] has as its system Plasmodium falciparum. Kind of test: Inhibition of Plasmodium falciparum GHA strain PDE assessed as inhibition of cAMP hydrolysis at 20 uM after 6 hrs by time resolved fluorescence resonance energy transfer-based assay. The method in brief:
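Parasite lysate (2 μL, ~400 000 parasites) incubated with cAMP (150 nM) and inhibitor at 20 μM (4% DMSO final) for 6 h at 37 °C. Buffer: 50 mM Tris-HCl pH 7.4, 6 mM MgCl2, 1 mM MnCl2, 4 mM DTT. Residual cAMP measured by competitive HTRF (d2-labelled cAMP vs anti-cAMP cryptate), 665/620 nm ratio after 1 h at room temperature. Duplicates, each read twice.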

Active and inactive are the calls of the source. The calls are words filed in the database; no cut-off is given here. Where only a bound is given, the exact number is not on record here.

For the molecule `O=C1[C@H]2Cc3c([nH]c4ccccc34)[C@@H](c3ccc4c(c3)OCO4)N2C(=O)CN1[C@@H]1CCN(Cc2ccccc2)C1`, the IC50 is 0.5 µM in the test with Plasmodium falciparum [1] (read-out: IC50), 0.501 µM in the test on Plasmodium falciparum [1] (read-out: pIC50 (converted)) and 10 µM with MRC5. In addition, the inhibition in the test with Plasmodium falciparum [2] was 60%. The inhibition entry in the test with Plasmodium falciparum [3] was “Active”.
With `OCCN(CCO)c1nc(N2CCCCC2)c2nc(N(CCO)CCO)nc(N3CCCCC3)c2n1` [DIPYRIDAMOLE], the IC50 in the test with Plasmodium falciparum [1] (read-out: IC50) was determined as 64 µM. Moreover, the inhibition entry with Plasmodium falciparum [2] and with Plasmodium falciparum [3] was “Active” each time.
As for `CCCOc1ccccc1-c1nc2[nH]nnc2c(=O)[nH]1` [ZAPRINAST], in the test on Plasmodium falciparum [1] (read-out: IC50), the IC50 was 35 µM. Moreover, the inhibition entry with Plasmodium falciparum [2] and with Plasmodium falciparum [3] was “Active” in each case.
As for `O=C1[C@H]2Cc3c([nH]c4ccccc34)[C@@H](c3ccc4c(c3)OCO4)N2C(=O)CN1C1CCN(Cc2ccccc2)CC1`, the figures for the IC50 in the test with Plasmodium falciparum [1] (read-out: IC50) and in the test on MRC5 were 1 µM and 7 µM, respectively. The inhibition in the test with Plasmodium falciparum [2] worked out at 60%. In addition, the inhibition result with Plasmodium falciparum [3] is “Active”.
As to `O=C1[C@H]2Cc3c([nH]c4ccccc34)[C@@H](c3ccc4c(c3)OCO4)N2C(=O)CN1[C@@H]1CCNC1`, the IC50 in the test with Plasmodium falciparum [1] (read-out: IC50) was 12 µM; in the test with MRC5, greater than 64 µM.
In the case of `O=C1[C@H]2Cc3c([nH]c4ccccc34)[C@@H](c3ccc4c(c3)OCO4)N2C(=O)CN1c1ccccc1`, the IC50 in the test with Plasmodium falciparum [1] (read-out: IC50) and with MRC5 was greater than 64 µM in each case.
Consider `O=C1[C@H]2Cc3c([nH]c4ccccc34)[C@@H](c3ccc4c(c3)OCO4)N2C(=O)CN1c1cccc(CN2CCNCC2)c1`, for which the IC50 in the test with Plasmodium falciparum [1] (read-out: IC50) came to 10 µM; with MRC5, 8 µM.
With `NN1CC(=O)N2[C@H](c3ccc4c(c3)OCO4)c3[nH]c4ccccc4c3C[C@@H]2C1=O`, the IC50 in the test on Plasmodium falciparum [1] (read-out: IC50) and with MRC5 was greater than 64 µM throughout.
Take `O=C1NCC(=O)N2[C@H](c3ccc4c(c3)OCO4)c3[nH]c4ccccc4c3C[C@H]12` [NORTADALAFIL]: the IC50 in the test with Plasmodium falciparum [1] (read-out: IC50) and in the test on MRC5 was greater than 64 µM each time.
